# High-throughput results (PubChem)
# UPR CHOP act: apoptotic UPR (CHOP) activation; actives 0.34% (n = 330,000); CHO-CHOP luciferase reporter, luminescence; percent of tunicamycin response over DMSO baseline; AID 449763; activation, % at 10 µM;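 active means at 10 µM dose, activation of 40% or more, normalized to positive control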;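 further: 100% = tunicamycin at 10 µg/mL and 0% = DMSO alone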
#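 Assay system: CHO cells with stable CHOP pathway luciferase reporter; Buffer or medium: F12 plus 10% serum; Times: 16-18 h cell attachment, then 6 h compound exposure, 37 °C; Signal: luciferase luminescence; Read-out basis: percent activation relative to tunicamycin control; Control set: tunicamycin high control, DMSO low control.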
# XBP1 UPR activ: activators of adaptive arm of unfolded protein response (XBP1); CHO-XBP1 luciferase reporter, IRE1-XBP1 UPR activation, luminescence; percent of tunicamycin response, DMSO as zero; activation, % at 20 µM; actives 0.33% (n = 330,000);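 active means versus positive control, 20 µM dose yields 30% or more activation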;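 further: 100% = tunicamycin at 10 µg/mL and 0% = DMSO only wells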
#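 Material: CHO cell line with stable XBP1 luciferase reporter; buffer or medium: F12 medium containing 10% fetal bovine serum; compound: single point, 20 µM final compound, 1% DMSO; incubation: 6 h treatment, 37 °C; measured by: glow luminescence from Steady-Glo reagent; evaluation: activation, % of tunicamycin; control set: tunicamycin high, DMSO low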
# TLR9-MyD88 inh: inhibitors of human TLR9-MyD88 binding; CHO BLA complementation TLR9-MyD88, CCF4 FRET ratio; inhibition, % at 4.98 µM; actives 0.21% (n = 340,000); AID 504734;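 active means inhibition above the mean over all tested compounds plus 3 SD, cut at about 21% in these data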;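 further: 0% = DMSO only wells and 100% = clavulanate BLA inhibitor control wells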
# TLR4 MyD88 comp: TLR4-MyD88 interaction inhibition in cells | O00206+Q99836 | HeLa CL3-4 TLR4/MyD88 BLA complementation, FRET ratio | inhibition, % at 8.4 µM | actives 0.18% (n = 200,000); in the data active means inhibition above about 25%;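 further: 0% = vehicle and 100% = reference inhibitor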
# CHOP inh: blocks CHOP induction under ER stress; CHO-K1 CHOP-promoter luciferase, tunicamycin-induced, 15-18 h; inhibition, % at 10 µM; actives 3.8% (n = 220,000); AID 2732;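 active means compounds that reduced the stress-induced luciferase reporter signal by more than about 70% of percent inhibition, limit read from the data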;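 further: 0% = tunicamycin plus vehicle and 100% = wells without tunicamycin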
# NOD2-RIPK2 inh: blocks binding of human NOD2 to RIPK2; O43353; CHO BLA complementation NOD2-RIPK2, CCF4 ratio; inhibition, % at 4.98 µM; actives 0.38% (n = 360,000); AID 624267; in the data active means inhibition above about 21%;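 further: 0% = vehicle only and 100% = reference blocker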
# The depositor's hits bear a star; . = no result given; ! = a repeat was not active. The sample as a whole holds a higher share of hits than the screen did.
SMILES,UPR CHOP act,XBP1 UPR activ,TLR9-MyD88 inh,TLR4 MyD88 comp,CHOP inh,NOD2-RIPK2 inh
COc1ccc(OCC(=O)c2c[nH]c3ccccc23)cc1,6.4,-0.3,-12.3,-15.9,-3.6,0.1
C=C(C)c1cccc(C(C)(C)NC(=O)Nc2ccc(Cl)cn2)c1,1.1,-1.1,-17.4,-5.9,77.8*,-1.9
O=C(COc1ccc(Cl)cc1)NCCSCc1cccc(Cl)c1,-2.2,0.3,-7.8,3.8,83.3*,8.0
COc1ccc(N2CCN(C(=O)c3ccc4c(c3)[nH]c(=S)n3c5ccccc5nc43)CC2)cc1,1.3,-2.0,.,-2.8,73.1*,.
O=C(C1CCCCN1S(=O)(=O)c1ccccc1[N+](=O)[O-])N1CCCCC1 (centres undefined),-1.6,0.8,-3.5,5.4,27.0,-1.4
O=C(O)c1cc(N/N=C/c2ccc3c(c2)OCCO3)ccc1Cl,.,.,-9.5,0.5,72.2*,-1.6
Cc1ccccc1OCC(O)CN(Cc1ccccc1O)C1CCCCC1 (centres undefined),0.7,-3.8,-0.9,1.1,87.8*,-0.9
COc1ccc(-c2n[nH]c(C)c2-c2cscn2)c(O)c1,-0.5,-2.3,-5.0,.,4.2,5.0
FC(F)Oc1ccc(/C=N/NC(=S)Nc2cc(C(F)(F)F)ccc2Cl)cc1,-0.1,-0.6,-14.3,-4.0,76.2*,1.7
Cc1ccc(S(=O)(=O)N2CCC(=O)N(CCOCc3cccc(C(F)(F)F)c3)CC2)cc1,-0.4,1.9,-0.8,-3.0,79.1*,11.0
N#C/C(=C\c1cccc([N+](=O)[O-])c1)C(=O)NCc1cccnc1,-1.4,-1.2,-1.8,-13.5,-21.1,-2.7
S=C(NCCSCc1ccc(Cl)cc1)Nc1ccccc1,-1.3,-0.7,-5.1,10.2,80.3*,-1.3
O=[N+]([O-])c1c(Nc2ccccn2)cc(Cl)c2nonc12,-10.5,-10.9,-1.9,.,108.0*,5.7
CCOc1cc(/C=C2\CCC/C(=C\c3cc(Cl)c(O)c(OCC)c3)C2=O)cc(Cl)c1O,34.6,10.7,6.8,-7.8,92.8*,8.1
CCCn1c(SCc2nc(N)nc(N3CCCCC3)n2)nc2c1c(=O)n(C)c(=O)n2C,-1.4,0.5,7.1,-7.9,0.3,-11.8
CCOc1ccc(N(CC(=O)NC2CCCCC2)C(=O)CCC(=O)Nc2ccccn2)cc1,2.2,0.8,0.3,.,.,2.8
CC(=O)c1c(C)oc2ccc(NS(=O)(=O)c3ccc(C)cc3)cc12,-0.1,2.1,-2.2,.,.,-13.5
Cn1c(SCC(=O)c2ccc3c(c2)NC(=O)CO3)nc2ccccc21,1.8,1.0,-16.4,-19.1,85.8*,-3.0
Cc1ccc(Sc2ccc(NC(=O)CCl)cc2)c(C)c1,19.8,2.4,.,0.3,83.7*,.
COc1cc(CC(=O)Nc2ccc(S(=O)(=O)N(C)C)cc2)cc(OC)c1OC,4.0,0.3,-7.1,3.6,52.7,-4.1
Cc1ccc(C)c(N2CCN(C(=O)C3CCN(c4nc(C)cc(C)n4)CC3)CC2)c1,-0.2,-3.3,-4.3,-4.2,87.9*,9.3
Cc1cc(NS(=O)(=O)c2ccc(NC(=O)Nc3ccccc3)cc2)no1,-2.2,1.6,-0.4,-9.5,46.5,-1.2
O=C(NCc1ccccc1)C(c1ccncc1)n1c(=O)c(-c2ccco2)nc2ccccc21 (centres undefined),.,.,.,.,.,-8.7
C[C@@H]1COc2cc(N3CC[C@H](O)C3)ccc2S(=O)(=O)N1,.,.,.,.,.,-14.0
CCn1c(SCC(=O)Nc2ccc3c(c2)oc2ccccc23)nnc1-c1ccc(N)cc1,7.3,0.2,5.6,-13.0,95.1*,8.2
SMILES,UPR CHOP act,XBP1 UPR activ,TLR9-MyD88 inh,TLR4 MyD88 comp,CHOP inh,NOD2-RIPK2 inh
COc1ccccc1N1CCN(Cc2nc(N)nc(Nc3ccc(C)c(Cl)c3)n2)CC1,1.9,4.4,-5.0,10.2,76.4*,-4.4
Cc1ccc(C(C(=O)NCc2ccco2)N(C(=O)CNC(=O)c2cccs2)c2ccc(C)cc2)cc1 (centres undefined),-1.6,-3.3,2.9,3.1,24.4,-6.3
CC(C)(C)NC(=S)Nc1ccc(Nc2ccccc2)cc1,1.8,-2.7,-3.5,-1.7,72.8*,-7.3
COc1ccc(NC(=O)NCCCN2CCN(c3cc(C)ccc3C)CC2)cc1,-0.8,-5.7,-7.6,-4.6,71.6*,-6.9
O=C(Nc1nonc1NC(=O)C1CCCCC1)C1CCCCC1,-0.9,-4.5,-1.1,7.1,65.5,8.9
Cc1ccc(Nc2nc(-c3ccc(S(=O)(=O)N4CCOCC4)cc3)cs2)cc1Cl,13.0,9.9,9.5,-8.8,88.4*,-0.1
Cc1ccc(C(=O)NCC(=O)OCC(=O)c2cc(C)n(Cc3ccco3)c2C)cc1,6.6,-0.3,-15.7,-0.5,14.7,-6.2
Cc1ccc2c(c1)cc1c(=O)[nH]ncn12,-3.5,3.2,7.2,-4.2,24.2,-4.1
NC(=O)CC(NC(=O)Cc1ccc(Br)cc1)c1ccc(NCC2CC2)c([N+](=O)[O-])c1 (centres undefined),-2.0,-2.9,-8.4,.,76.9*,-7.6
CC(=O)c1ccc(-n2nncc2C(C)(C)C)cc1,0.5,-0.5,-6.7,-4.8,1.1,-0.4
O=C(Nc1ccc(Cl)c([N+](=O)[O-])c1)C(Sc1ccccc1)c1ccccc1 (centres undefined),5.2,1.8,1.0,-21.7,83.5*,7.8
c1ccc(Cn2c[n+](Cc3ccccc3)cn2)cc1,0.1,-2.8,-4.6,.,-1.1,-4.9
O=S1(=O)N=C(Nc2ccc(S(=O)(=O)N3CCCCC3)cc2)c2ccccc21,-1.2,-5.3,7.2,11.6,92.0*,2.6
COc1ccccc1C(=O)NNC(=S)NC(=O)c1sc2ccccc2c1Cl,13.4,26.3,-3.9,1.4,80.0*,-2.7
COc1ccc(/C=N/NS(=O)(=O)c2ccc(C)cc2)cc1OC(=O)c1ccccc1,-2.9,0.3,4.8,6.7,58.8,5.5
CCOc1ccc(-n2c(SC(C)C)nc3c(c2=O)SCC3)cc1,-1.8,1.7,5.4,7.0,78.2*,-0.6
Cc1cccc(C(=O)Nc2ccc(C(=O)/C=C/c3cccnc3)cc2)c1,.,.,6.2,13.2,-56.3,5.7
Clc1ccccc1CNc1ncnc2nc[nH]c12,-0.1,-0.8,-1.1,3.9,18.1,-2.2
NC(=O)CC(NC(=O)Cc1ccc(Br)cc1)c1ccc(NCc2ccc(F)cc2)c([N+](=O)[O-])c1 (centres undefined),0.6,-2.1,7.7,.,93.4*,3.7
Cc1ccc(-c2nc3sc(C(N)=O)c(N)c3c3c2CCCC3)cc1,2.0,14.8,-2.4,8.5,66.2,1.1
Cc1ccc(Cc2nc3ccccc3n2C(CCc2ccccc2)c2nc3ccccc3[nH]2)cc1 (centres undefined),.,.,.,.,.,-5.0
CN(C)c1ccnc2c[cH-]cc12.[Fe].c1ccc(-[c-]2[c-](-c3ccccc3)[c-](-c3ccccc3)[c-](-c3ccccc3)[c-]2-c2ccccc2)cc1 (centres undefined),10.6,2.7,0.7,.,87.5*!,0.3
COc1cc2nc(-c3ccccc3)nc(N3CCCC3)c2cc1OC,.,.,.,-6.6,82.0*,.
CC1Cc2ccccc2N1c1ncnc(N)c1[N+](=O)[O-] (centres undefined),-4.1,-6.2,10.7,-8.6,71.9*,-1.5
